# FLuc act counter = affects firefly luciferase, flagging false hits in luciferase stimulation screens. P08659. ATPlite luciferase biochemical, luminescence, 10 min; 0 = ATP-free wells, 1 = DMSO control. activation factor at 10 µM. 200,000 tested, under 10 active. AID 1027;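 active = luciferase activation factor, scaled between plate controls, of at least 2 with compound at 10 µM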
#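 Material: Luciferase/luciferin reagent mix | Doses: Test compounds dosed from 2 mM stocks in 100% DMSO | Timing: 10 min incubation after luciferase reagent addition, room temperature | Measured by: Luminescence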
# ABCG2 inh = blocks JC-1 efflux by human ABCG2 transporter | Q9UNQ0 | IgMXP3 cells, flow cytometry | inhibition, % at 6.6 µM | actives 0.1% (n = 190,000) | AID 1325;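 active = inhibition above 80%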;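 also: 0% = DMSO and 100% = nicardipine control wells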
# Target sequence (Q9UNQ0 whole entry, looked up): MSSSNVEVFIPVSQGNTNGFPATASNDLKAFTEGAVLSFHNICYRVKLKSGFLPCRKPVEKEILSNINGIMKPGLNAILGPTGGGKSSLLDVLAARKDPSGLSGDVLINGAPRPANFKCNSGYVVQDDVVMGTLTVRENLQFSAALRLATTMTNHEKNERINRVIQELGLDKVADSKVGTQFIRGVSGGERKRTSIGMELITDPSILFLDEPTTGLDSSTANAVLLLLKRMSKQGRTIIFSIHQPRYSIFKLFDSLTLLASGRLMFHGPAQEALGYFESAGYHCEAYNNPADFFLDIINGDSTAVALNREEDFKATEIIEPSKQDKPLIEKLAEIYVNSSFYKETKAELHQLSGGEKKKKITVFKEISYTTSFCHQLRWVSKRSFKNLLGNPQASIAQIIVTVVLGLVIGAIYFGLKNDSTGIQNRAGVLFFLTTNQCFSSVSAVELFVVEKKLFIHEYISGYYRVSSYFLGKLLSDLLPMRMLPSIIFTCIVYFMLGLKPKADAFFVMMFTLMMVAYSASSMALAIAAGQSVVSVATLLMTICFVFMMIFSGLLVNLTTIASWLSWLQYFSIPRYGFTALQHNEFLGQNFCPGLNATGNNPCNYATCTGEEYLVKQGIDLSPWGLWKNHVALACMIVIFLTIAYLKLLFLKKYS
#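 material = IgMXP3 (ABCG2) plus far-red-tagged CCRF-Adr (ABCB1) cells | amount = 3 million cells/mL, equal mix of both lines | also added = JC-1 transporter substrate | dosing = one concentration, 6.6 µM final | schedule = 10 min at 25 °C | measured by = flow cytometric JC-1 green MFI at 530 nm | read-out basis = percent efflux inhibition, scaled nicardipine 100% to DMSO 0%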
# ABCB1 inh = blocks JC-1 efflux by human ABCB1 transporter; inhibition, % at 6.6 µM; AID 1326; CCRF-Adr cells, flow cytometry; P08183; actives 0.067% (n = 190,000); in the data active = inhibition above about 40%;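 also: 0% = vehicle and 100% = reference inhibitor; higher value means more JC-1 retained so stronger ABCB1 efflux block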
# FLuc inh counter = inhibits firefly luciferase, flagging false hits in luciferase inhibition screens; ATPLite firefly luciferase biochemical luminescence, 10 min; inhibition, % at 10 µM; actives 1.5% (n = 200,000);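 active = inhibition above about 50% when tested at 10 µM, limit read from the data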
# Redox H2O2 prof = compounds producing H2O2 with reducing agent – biochemical, NIH compound library profiling, artefact control for MLSCN library redox annotation, primary screen; DTT-dependent redox cycling H2O2, phenol red/HRP absorbance; 100% = 100 µM peroxide control, 0% = buffer; activation, % at 10 µM; actives 0.03% (n = 200,000); AID 878;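 active = activation of at least 50% relative to the plate's high and low controls in the primary single-dose screen; inactive = activation below 50%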;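 also: compound incubated with DTT at 0.8 mM final as the reducing agent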
# Measles CPE = protection of cells from measles virus; Measles virus-infected cells, CPE protection, absorbance; protection (pct of control), % at 4 µM; actives 1.5% (n = 140,000); AID 841; in the data active = protection mostly above about 24%, no sharp cut-off; inactive = mostly below about 26%
# DTT redox conf = confirmation of DTT-dependent redox cycling H2O2 generators. actives 40% (n = 60). AID 1234. shares compounds with Redox H2O2 prof. EC50, µM. phenol red-HRP absorbance;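 active = EC50 under a set limit for hydrogen peroxide production with the reducing agent DTT present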
# ABCB1 confirm = confirmation of human ABCB1 transporter inhibitors, ABCG2 counter-screen; shares compounds with ABCG2 inh; CCRF-Adr cells, JC-1 efflux, flow cytometry; inhibition, % at 6.6 µM; actives 7% (n = 270); AID 1451;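 active = inhibition of pump activity above 50%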;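 also: 0% = DMSO and 100% = nicardipine full pump inhibition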
# ABCG2 single pt = inhibits human ABCG2 efflux, confirmed at single point | shares compounds with ABCG2 inh | IgMXP3 cells, JC-1 efflux, flow cytometry | actives 6% (n = 270) | inhibition, % at 6.6 µM;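 active = inhibition above 50%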;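 also: 0% = DMSO wells and 100% = nicardipine pump inhibitor wells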
# IgMXP3 autofluor = counter-screen for ABCG2 inhibitors: compound fluorescence in IgMXP3 cells; shares compounds with ABCG2 inh; compound autofluorescence 488/530 nm, flow; active compounds read high; fluorescence at 6.6 µM; actives 30% (n = 270); AID 1480;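 active = fluorescence in ABCG2-expressing cells above the plate's control-well mean plus 3 SD, cut at about 15 in these data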;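 also: median cell fluorescence with compound minus that of DMSO-treated control cells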
# CCRF-Adr fluor = counter-screen for ABCB1 inhibitors: compound fluorescence in CCRF-Adr cells. actives 30% (n = 270). compound autofluorescence 488/530 nm, flow cytometry; active compounds read high. fluorescence at 6.6 µM. shares compounds with ABCG2 inh. AID 1483;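 active = fluorescence beyond the plate control mean plus 3 SD, with a fluorescence-to-maximum score over 2, cut at about 25 in these data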
# * marks the source's active call; other numbers are inactive results; / = no result given. In the library only some 2.7% were active in any assay of this set; here they are far more common.
SMILES,FLuc act counter,ABCG2 inh,ABCB1 inh,FLuc inh counter,Redox H2O2 prof,Measles CPE,others
CCCCn1c(NS(=O)(=O)c2ccccc2)c(C(=O)OCC)c2nc3ccccc3nc21,1.1,-4.4,-0.3,-6.2,167.5*,7.1,DTT redox conf=>50
COC(=O)CCCCC1SCC(NC(=O)c2ccccc2)C1Cl (stereo unspecified),1,-0.1,-0.2,1.3,0.3,/,
C(=NC12CN3CN(CN(C3)C1)C2)c1cccs1,1.1,2.2,0.7,-6.9,0.4,54.8*,
O=c1[nH]c2ccccc2o1,0.9,-0.1,0.1,5.0,-0.1,45.0*,
CCOC(=O)C1(c2ccccc2)CCN(CC(=O)Nc2cccc3ccccc23)CC1,1,1.7,9.4,-4.1,-0.1,7.8,
Cc1cc(OCc2ccc([N+](=O)[O-])cc2)c2c3c(c(=O)oc2c1)CCCC3,1,15.1,1.1,-3.3,3.9,45.5*,
O=c1[nH]c(=S)[nH]c(O)c1N=Nc1ccc2c(c1)OCO2,0.5,-0.5,-0.5,53.4*,-0.1,/,
C=CCn1c(O)c(C(CC)=NCCc2ccccc2)c(=O)[nH]c1=O,1,3.6,0.4,-3.5,0.6,6.7,
CC(Cc1ccccc1Sc1ccccc1O)N(C)C (stereo unspecified),1.1,2.6,1.4,-6.3,2.1,10.5,
Fc1ccc(C(OCCN2CCCC2)c2ccc(F)cc2)cc1,1,4.8,0.3,-3.6,-0.4,3.6,
CCn1cc(/C=c2/sc3n(c2=O)C2c4ccccc4OC(C)(N=3)C2C(=O)OC)c(C)n1 (stereo unspecified),1.1,26.1,52.7*,-10.7,-0.2,/,ABCB1 confirm=13.5;ABCG2 single pt=11.9;IgMXP3 autofluor=18.4*;CCRF-Adr fluor=12.8
O=c1[nH]c(O)c(N=Nc2ccc(S(=O)(=O)N3CCOCC3)cc2)c(=O)[nH]1,1,3.4,0.3,-3.8,-1.3,/,
Fc1c(F)c(F)c(N2CCNCC2)c(F)c1F,1,3.1,-0.3,-2.9,-2.1,/,
CC1=NN(c2ccccc2)C(=O)C1/C=C1/C(=O)NC(=O)N(c2cccc(C)c2)C1=O (stereo unspecified),0.9,-0.2,0.3,13.3,-2.8,15.0,
Cc1cc(/C=C2/C(=O)NC(=O)N(C)C2=O)c(C)n1-c1ccccc1,0.4,4.8,0.5,62.5*,-2.0,/,
Cc1cc(C=C2C(=O)NC(=S)NC2=O)c(C)n1-c1ccc2c(c1)OCO2,0.6,-7.3,-1.0,38.9,0.5,12.2,
Fc1ccc(C(OCCN2CCCC2)c2ccc(Br)cc2)cc1 (stereo unspecified),1,1.3,0.4,-3.8,-0.1,54.2*,
CCc1cc2c(s1)NC(=O)CN=C2c1cccs1,1,2.1,0.6,-1.5,-1.9,14.9,
CCN1CCN(Cc2cc(C(C)(C)C)c(O)c(C(C)(C)C)c2)CC1,1,1.3,0.0,0.1,0.6,60.1*,
CN1CCN(C(=O)COc2ccc(-c3nc4ccccc4s3)cc2)CC1,0,2.8,0.5,96.4*,2.2,10.5,
CCCC(C)C1(CC)C(=O)NC(=Nc2ccc(OC)cc2)NC1=O (stereo unspecified),1.1,4.3,1.0,-5.5,0.2,15.9,
OC1/C(=C/c2ccccc2C(F)(F)F)N2CCC1CC2 (stereo unspecified),1.1,0.9,0.4,-10.5,-0.5,/,
O=c1c2ccccc2nc(-c2ccco2)n1-c1nccs1,0.9,2.3,0.2,5.2,1.4,4.5,
Cc1cc(C=C2C(=O)NC(=O)NC2=O)c(C)n1-c1ccc2c(c1)OCO2,0.4,-3.6,-0.2,56.5*,0.2,14.2,
CC(C)=CCOc1c2occc2cc2ccc(=O)oc12,1,20.7,0.4,-4.4,0.3,2.6,
SMILES,FLuc act counter,ABCG2 inh,ABCB1 inh,FLuc inh counter,Redox H2O2 prof,Measles CPE,others
COc1ccc(C2C(C#N)=C(N)Oc3c2c(=O)oc2ccccc32)cc1Cn1cc([N+](=O)[O-])cn1 (stereo unspecified),1.1,5.2,3.7,-7.6,-4.2,24.4*,
Cc1cc(/C=C2\C(=O)NC(=O)N(c3ccc(F)cc3)C2=O)c(C)n1-c1cccc(C(=O)O)c1,1.1,-0.1,-0.1,-5.9,5.1,/,
O=c1[nH]c(O)c(/C=C2\C=NN=C2c2ccccc2)c(=O)[nH]1,1.1,-1.0,-0.4,-10.3,0.3,2.9,
CCC(C)C12CN3CCN(CC(C)(C3)C1O)C2 (stereo unspecified),1.1,-0.3,0.1,-5.0,-0.4,/,
N#CC1=C(N)Oc2c(c(=O)oc3ccccc23)C1c1ccc([N+](=O)[O-])o1 (stereo unspecified),1,-7.9,-1.2,-1.6,-0.3,/,
CN(C)CCN=Cc1c(O)n(-c2cccc(C(F)(F)F)c2)c(=O)[nH]c1=O,1,2.2,0.8,-4.6,-0.3,19.1,
O=c1[nH]c(O)c(N=Nc2ccc3c(c2)OCCO3)c(=O)[nH]1,0.3,36.6,0.6,69.1*,0.1,/,
CC(C)N1CC=C(c2c[nH]c3ccccc23)CC1,1,0.3,0.2,-0.5,1.7,35.8*,
CS(=O)(=O)Nc1ccc(Cc2noc(-c3ccc4[nH]cc(CCN)c4c3)n2)cc1,1,-1.2,/,-2.1,/,/,
C=CCn1c(O)c(C(C)=NCCc2ccccc2)c(=O)[nH]c1=O,1,7.2,0.8,-4.2,0.2,23.6*,
CC(Cc1ccccc1)NC(=O)/C=C/C(=O)O (stereo unspecified),1.1,2.0,0.7,-9.6,0.2,/,
CCCN(CC#CCOc1ccc(OC)cc1)CCC,1.1,1.7,0.5,-9.6,1.8,37.2*,
CC(C)NS(=O)(=O)c1ccc(OCC(=O)N2CCN(C)CC2)cc1,1,1.4,0.7,3.8,-1.3,15.2,
O=C(O)Cn1cc(C(=O)c2ccccc2)c2ccccc21,1.1,22.8,1.4,-7.6,2.1,39.8*,
Cc1cccc(N2C(=O)NC(=O)/C(=C\c3ccc4c(c3)CCCN4Cc3ccccc3)C2=O)c1,1.1,63.9,49.7*,-8.1,-0.6,7.6,ABCB1 confirm=0.8;ABCG2 single pt=-0.8;IgMXP3 autofluor=14*;CCRF-Adr fluor=59.4*
C=CC1CN2CCC1CC2c1[nH]c2ccccc2c1CCO (stereo unspecified),1,-2.4,-0.2,-0.4,-0.3,1.8,
Clc1ccc(OCC#CCN2CCCC2)cc1,1,1.0,0.1,-3.2,0.0,/,
O=C(Nc1cccc2ccccc12)c1nn(C23CC4CC(CC(C4)C2)C3)cc1Br,1,3.1,0.2,-1.6,-6.3,37.7*,
Cc1cc(/C=C2\C(=O)NC(=O)N(C)C2=O)c(C)n1-c1ccc2c(c1)OCO2,0.4,13.9,2.1,60.6*,-0.5,11.5,
Cc1cc(OCc2nn[nH]n2)c2c3c(c(=O)oc2c1)CCCC3,1.1,0.5,0.1,-6.3,2.0,4.2,
Cc1ccc(C(C)C)c(OCC(=O)N2CCN(Cc3nc4cc([N+](=O)[O-])ccc4n3C)CC2)c1,1.1,78.2,13.9,-9.2,-0.3,30.4,

# Screens deposited in PubChem BioAssay by several laboratories.
